In ChEMBL document CHEMBL3272275, “Synthesis and antiinflammatory activity of some 1,2,3- and 1,2,4-triazolepropionic acids” (J Med Chem, 1978) one finds Activity data, which are given here for 46 compounds.

Holding throughout (set-up): scale not given: the % may be the effect or the level left
In data set [1] the test system is Rattus norvegicus. The experiment in a line: Antiinflammatory activity against carrageenan/Evans blue dye-induced pleural effusion rat model assessed as reduction in pleural fluid volume at 0.4 mmol/kg, po administered 1 hr prior challenge measured 6 hrs post challenge relative to control. Format: functional. An outline of the steps:
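Oral dosing at 0.4 mmol/kg to groups of six rats, 1 h before intrapleural carrageenan plus Evans blue dye. Rats killed 6 h after the irritants and pleural fluid volume measured. Value is percent reduction in fluid volume relative to untreated controls.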

In data set [2] the test system is Rattus norvegicus. The experiment in a line: Antiinflammatory activity in Freund's adjuvant-induced Lewis rat arthritis model assessed as reduction of paw volume at 0.2 mmol/kg, po qd administered on day 0 to day 21 of adjuvant challenge measured on day 7 by plethysmometry relative to control. It is filed as functional.
Data set [3] deals with Rattus norvegicus. As to the kind of experiment: Antiinflammatory activity in Freund's adjuvant-induced Lewis rat arthritis model assessed as reduction of paw volume at 0.2 mmol/kg, po qd administered on day 0 to day 21 of adjuvant challenge measured on day 21 by plethysmometry relative to control. Format: functional. An outline of the steps:
(§1)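 Male Lewis rats (125-150 g) given an intradermal injection of 0.05 mL of 0.65% Mycobacterium tuberculosis suspension in Freund's adjuvant into the right hind plantar surface on day 0. Negative controls received mineral oil only. Dosing once daily by gavage, groups of six, days 0-21. Injected and uninjected hind-foot volume change over days 0-21 measured plethysmographically. Value is percent reduction relative to controls.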

Data set [4] has as its system Rattus norvegicus. The experiment in a line: […] in Freund's adjuvant-induced Lewis rat arthritis model assessed as reduction of uninjected paw volume at 0.2 mmol/kg, po qd administered on day 0 to day 21 of adjuvant challenge measured on day 21 by plethysmometry relative to control. To be noted: in vivo. Format: organism-based. The method in brief:
as §1

In the case of `O=C(O)CCn1nc(-c2ccccc2)c(-c2ccccc2)n1`, the Activity is recorded as 26% with Rattus norvegicus [1], 21% in the data set with Rattus norvegicus [2], 23% with Rattus norvegicus [3] and 34% in the data set on Rattus norvegicus [4].

For `Cc1cccc(-c2cnn(CCC(=O)O)n2)c1`, the Activity is -1.3% in the data set with Rattus norvegicus [1], 13% with Rattus norvegicus [2], 4.5% in the data set on Rattus norvegicus [3] and 9.6% in the data set with Rattus norvegicus [4].

With `Cl.O=C(O)CCn1ncc(-c2cccnc2)n1`, the Activity in the data set with Rattus norvegicus [1] was -1.3%.

Consider `Cc1nn(CCC(=O)O)nc1-c1ccccc1`, for which, in the data set on Rattus norvegicus [1], the Activity is listed as 17%.

`O=C(O)CCCn1ncc(-c2ccccc2)n1`: the Activity in the data set with Rattus norvegicus [1] is 13%; in the data set with Rattus norvegicus [2], -1.8%; in the data set on Rattus norvegicus [3], 14%; in the data set with Rattus norvegicus [4], 1.4%.

On to `O=C(O)Cn1ncc(-c2ccccc2)n1`, for which the Activity in the data set with Rattus norvegicus [1] is listed as -5%; in the data set with Rattus norvegicus [2], -17%; in the data set with Rattus norvegicus [3] it was -9%; in the data set with Rattus norvegicus [4], 45%.

`CC(=O)Nc1cccc(-c2cnn(CCC(=O)O)n2)c1`: the Activity in the data set on Rattus norvegicus [1] is recorded as -3.2%; in the data set on Rattus norvegicus [2], 8.1%; in the data set with Rattus norvegicus [3], -0.1%; in the data set on Rattus norvegicus [4] it was -24%.

For the compound `O=C(O)CCn1ncc(-c2cc(Cl)cc(Cl)c2)n1`, the Activity turned out to be 0% in the data set on Rattus norvegicus [1], 35% in the data set on Rattus norvegicus [2], 33% in the data set with Rattus norvegicus [3] and 38% in the data set with Rattus norvegicus [4].

Take `O=C(O)CCn1ncc(-c2cccc(Br)c2)n1`: the Activity with Rattus norvegicus [1] is listed as 29%; in the data set with Rattus norvegicus [2], 19%; with Rattus norvegicus [3] it was 30%; in the data set on Rattus norvegicus [4], 25%.

On to `O=C(O)CCn1ncc(-c2cccc(Cl)c2)n1`, for which the Activity with Rattus norvegicus [1] worked out at 19%; in the data set with Rattus norvegicus [2] it was 28%; in the data set on Rattus norvegicus [3], 42%; with Rattus norvegicus [4], 26%.

On to `O=C(O)CCn1ncc(-c2ccccc2)n1`, for which the Activity in the data set with Rattus norvegicus [1] amounted to 42%; in the data set on Rattus norvegicus [2], 36%; in the data set with Rattus norvegicus [3], 57%; in the data set with Rattus norvegicus [4], 63%.

As to `O=C(O)/C=C/c1cnn(-c2cccc(Br)c2)n1`, the Activity in the data set with Rattus norvegicus [1] was found to be 20%; with Rattus norvegicus [2], 12%; in the data set on Rattus norvegicus [3] it was 14%; with Rattus norvegicus [4], 16%.

As for `O=C(O)/C=C/c1cnn(-c2cccc(Cl)c2)n1`, the Activity in the data set with Rattus norvegicus [1] is 18%.

Consider `O=C(O)/C=C/c1cnn(-c2ccccc2)n1`, for which the Activity with Rattus norvegicus [1] was 13%; with Rattus norvegicus [2], 14%; in the data set on Rattus norvegicus [3], 20%; with Rattus norvegicus [4] it was 42%.

As for `O=C(O)CCc1cnn(-c2cccc(Br)c2)n1`, the Activity was 14% in the data set with Rattus norvegicus [1], 14% in the data set with Rattus norvegicus [2], 35% in the data set with Rattus norvegicus [3] and 39% in the data set with Rattus norvegicus [4].

Consider `O=C(O)CCc1cnn(-c2cccc(Cl)c2)n1`, for which the Activity in the data set on Rattus norvegicus [1] stood at 33%; in the data set on Rattus norvegicus [2], 13%; in the data set with Rattus norvegicus [3], 32%; with Rattus norvegicus [4] it was 11%.

As for `O=C(O)CCc1cnn(-c2ccccc2)n1`, the Activity amounted to 28% with Rattus norvegicus [1], 9.1% in the data set with Rattus norvegicus [2], 24% with Rattus norvegicus [3] and 36% in the data set on Rattus norvegicus [4].

Turning to `O=C(O)CCn1cc(-c2cccnc2)nn1`, the Activity is given as 5.1% with Rattus norvegicus [1], 9.3% in the data set on Rattus norvegicus [2], 18% with Rattus norvegicus [3] and -30% in the data set on Rattus norvegicus [4].

As to `CC(=O)Nc1cccc(-c2cn(CCC(=O)O)nn2)c1`, the Activity with Rattus norvegicus [1] is listed as 9.9%; with Rattus norvegicus [2], 1.7%; in the data set on Rattus norvegicus [3] it was 20%; with Rattus norvegicus [4] it was -19%.

As for `Nc1cccc(-c2cn(CCC(=O)O)nn2)c1`, the Activity in the data set with Rattus norvegicus [1] is listed as 1.4%; in the data set on Rattus norvegicus [2], 2.8%; with Rattus norvegicus [3], 14%; in the data set with Rattus norvegicus [4], -6.7%.

On to `CCOc1cccc(-c2cn(CCC(=O)O)nn2)c1`, for which the Activity in the data set on Rattus norvegicus [1] is recorded as 0.6%; with Rattus norvegicus [2], 0.4%; in the data set with Rattus norvegicus [3], -9%; in the data set with Rattus norvegicus [4], -28%.

On to `Cc1cccc(-c2cn(CCC(=O)O)nn2)c1`, for which the Activity is 0% in the data set with Rattus norvegicus [1], 10% in the data set with Rattus norvegicus [2], -7.8% in the data set on Rattus norvegicus [3] and 22% in the data set with Rattus norvegicus [4].

In the case of `O=C(O)CCn1cc(-c2cccc(Br)c2)nn1`, the Activity with Rattus norvegicus [1] was 11%; in the data set with Rattus norvegicus [2] it was 0%; in the data set on Rattus norvegicus [3] it was 7.2%; in the data set on Rattus norvegicus [4] it was 23%.

Turning to `O=C(O)CCn1cc(-c2cccc(Cl)c2)nn1`, the Activity in the data set on Rattus norvegicus [1] is reported as -1.4%; in the data set on Rattus norvegicus [2] it was -1.1%; in the data set with Rattus norvegicus [3] it was 3.5%; in the data set with Rattus norvegicus [4], -8.2%.

`O=C(O)CCn1cc(-c2cccc(F)c2)nn1`: the Activity with Rattus norvegicus [1] was 1.7%; with Rattus norvegicus [2], -9.9%; in the data set on Rattus norvegicus [3], -10%; in the data set with Rattus norvegicus [4] it was 1.6%.

Consider `O=C(O)CCn1cc(-c2ccccc2)nn1`, for which the Activity in the data set on Rattus norvegicus [1] is listed as 0%; in the data set on Rattus norvegicus [2] it was 8.9%; with Rattus norvegicus [3] it was 2.2%; in the data set with Rattus norvegicus [4] it was -12%.

Turning to `O=C(O)CCc1cn(-c2cccc(Cl)c2)nn1`, the Activity is given as 10% in the data set with Rattus norvegicus [1], 10% in the data set on Rattus norvegicus [2], -4.9% in the data set on Rattus norvegicus [3] and 21% with Rattus norvegicus [4].

As to `O=C(O)CCc1cn(-c2cccc(F)c2)nn1`, the Activity is -4.1% in the data set on Rattus norvegicus [1], 22% in the data set on Rattus norvegicus [2], -2.4% in the data set with Rattus norvegicus [3] and -2% in the data set with Rattus norvegicus [4].

Turning to `O=C(O)CCc1cn(-c2ccccc2)nn1`, the Activity in the data set on Rattus norvegicus [1] was 1.6%; with Rattus norvegicus [2], 2.3%; in the data set on Rattus norvegicus [3] it was -1.6%; in the data set on Rattus norvegicus [4], -3.2%.

As for `Cc1cccc(-c2ncn(CC(=O)O)n2)c1`, the Activity in the data set with Rattus norvegicus [1] is on record as 3%; with Rattus norvegicus [2], 0.2%; in the data set on Rattus norvegicus [3], -6%; in the data set with Rattus norvegicus [4], -13%.

Take `Cc1cccc(-c2ncn(CCC(=O)O)n2)c1`: the Activity is reported as -3.2% in the data set with Rattus norvegicus [1], -5.1% in the data set with Rattus norvegicus [2], 7.1% in the data set with Rattus norvegicus [3] and 50% in the data set with Rattus norvegicus [4].

Consider `O=C(O)CCn1cnc(-c2cccc(Br)c2)n1`, for which the Activity in the data set on Rattus norvegicus [1] was found to be 8.9%; in the data set with Rattus norvegicus [2] it was 6.2%; in the data set on Rattus norvegicus [3] it was 0.1%; in the data set on Rattus norvegicus [4], 16%.

As to `O=C(O)CCn1cnc(-c2cccc(Cl)c2)n1`, the Activity with Rattus norvegicus [1] is 1.1%; in the data set on Rattus norvegicus [2], 3%; in the data set with Rattus norvegicus [3] it was 11%; in the data set with Rattus norvegicus [4] it was 14%.

As for `O=C(O)CCn1cnc(-c2ccccc2)n1`, the Activity with Rattus norvegicus [1] was -3.7%; with Rattus norvegicus [2], 4.4%; in the data set with Rattus norvegicus [3], 8.6%; with Rattus norvegicus [4], 10%.

Regarding `O=C(O)CCc1ncn(-c2cc(Cl)cc(Cl)c2)n1`, the Activity in the data set with Rattus norvegicus [1] turned out to be 5.2%; with Rattus norvegicus [2] it was 23%; in the data set with Rattus norvegicus [3] it was 30%; in the data set with Rattus norvegicus [4] it was 71%.

As to `O=C(O)CCc1ncn(-c2cccc(Cl)c2)n1`, the Activity with Rattus norvegicus [1] is reported as 7.5%.

On to `O=C(O)CCc1ncn(-c2ccccc2)n1`, for which the Activity is recorded as 12% with Rattus norvegicus [1], 1.3% in the data set on Rattus norvegicus [2], -0.6% in the data set with Rattus norvegicus [3] and -15% in the data set on Rattus norvegicus [4].

For `Cc1cccc(-c2n[nH]c(CCC(=O)O)n2)c1`, the Activity in the data set with Rattus norvegicus [1] is reported as -3%.

For `O=C(O)CCc1nc(-c2cccc(Br)c2)n[nH]1`, the Activity is reported as -9% with Rattus norvegicus [1], -13% in the data set with Rattus norvegicus [2], -1.2% in the data set on Rattus norvegicus [3] and 30% in the data set with Rattus norvegicus [4].

For the compound `O=C(O)CCc1nc(-c2cccc(Cl)c2)n[nH]1`, the Activity is recorded as 2.9% in the data set on Rattus norvegicus [1], 3% in the data set on Rattus norvegicus [2], 3% in the data set with Rattus norvegicus [3] and 3% in the data set with Rattus norvegicus [4].

With `O=C(O)CCc1nc(-c2ccccc2)n[nH]1`, the Activity in the data set on Rattus norvegicus [1] is on record as -1.7%; in the data set with Rattus norvegicus [2], 9.1%; in the data set on Rattus norvegicus [3] it was 4.2%; in the data set with Rattus norvegicus [4], 30%.

`CC(=O)c1nn(CCC(=O)O)nc1-c1ccccc1`: the Activity in the data set with Rattus norvegicus [1] is 2.6%; in the data set with Rattus norvegicus [2], 13%; in the data set on Rattus norvegicus [3], -8%; in the data set on Rattus norvegicus [4] it was -30%.

Regarding `CN(C)c1nn(CCC(=O)[O-])nc1-c1ccccc1.[Na+]`, the Activity in the data set on Rattus norvegicus [1] is reported as 0%.

`O=C(O)CCn1nncc1-c1ccccc1`: the Activity in the data set on Rattus norvegicus [1] worked out at 5%.

Consider `O=C(O)CCc1nnn(-c2cccc(Br)c2)n1`, for which the Activity in the data set with Rattus norvegicus [1] is reported as 21%; in the data set with Rattus norvegicus [2], 17%; in the data set with Rattus norvegicus [3], 34%; in the data set on Rattus norvegicus [4], 22%.

As for `CCCCC1C(=O)N(c2ccccc2)N(c2ccccc2)C1=O` [PHENYLBUTAZONE], the Activity with Rattus norvegicus [1] was 28%; in the data set on Rattus norvegicus [2], 33%; in the data set with Rattus norvegicus [3] it was 39%; in the data set on Rattus norvegicus [4] it was 36%.
